{"data": "Measured values from different studies", "ABL1 non-phosphorylated": "Tyrosine-protein kinase ABL1, non-phosphorylated (ABL1, Homo sapiens, UniProt P00519)", "ABL1 F317I non-phosphorylated": "Tyrosine-protein kinase ABL1, non-phosphorylated (ABL1, Homo sapiens, UniProt P00519, F317I)", "ABL1 F317L": "Tyrosine-protein kinase ABL1 (ABL1, Homo sapiens, UniProt P00519, F317L)", "ABL1": "Tyrosine-protein kinase ABL1 (ABL1, Homo sapiens, UniProt P00519)", "note": "Lines come from different studies, so protocols differ."}
{"SMILES": "CN1CCN(C(=O)c2ccc(NC(=O)Nc3ccc(N(C)c4ccnc(Nc5ccc(CS(C)(=O)=O)cc5)n4)cc3)cc2)CC1", "target": "Tyrosine-protein kinase ABL1, phosphorylated (ABL1, Homo sapiens, UniProt P00519, E255K)", "effect on": "binding", "technique": "competition with immobilised ligand", "concentration": "1 µM", "endpoint": "remaining binding", "value": "38%"}
{"SMILES": "N#Cc1ccc(NC(=O)Nc2ccccc2)cc1", "target": "Tyrosine-protein kinase ABL1, phosphorylated (ABL1, Homo sapiens, UniProt P00519, T315I)", "effect on": "cell-free assay", "technique": "competition with immobilised ligand", "concentration": "25 µM", "endpoint": "remaining binding", "value": "100%"}
{"SMILES": "C[C@H]1CC[C@H](n2c3cnccc3c3cnc(Nc4ccc5c(n4)CCN(C(=O)CO)C5)nc32)CC1", "target": "ABL1 non-phosphorylated", "effect on": "binding", "technique": "competition with immobilised ligand", "concentration": "1 µM", "endpoint": "remaining binding", "value": "56%"}
{"SMILES": "CO[C@@H]1[C@H](N(C)C(=O)c2ccccc2)C[C@H]2O[C@]1(C)n1c3ccccc3c3c4c(c5c6ccccc6n2c5c31)C(=O)NC4", "target": "ABL1 F317I non-phosphorylated", "effect on": "enzyme activity", "action": "inhibitor", "concentration": "1 µM", "endpoint": "inhibition", "value": "0%"}
{"SMILES": "C1=C/COCc2cc(ccc2OCCN2CCCC2)Nc2nccc(n2)-c2cccc(c2)COC/1", "target": "ABL1 F317L", "effect on": "binding", "concentration": "0.1 µM", "endpoint": "remaining binding", "value": "58%"}
{"SMILES": "COc1ccc2[nH]c3c4[nH]c5ccc(OC)cc5c4c4c(c3c2c1)C(=O)NC4=O", "target": "ABL1 F317L", "effect on": "binding", "concentration": "1 µM", "endpoint": "remaining binding", "value": "84%"}
{"SMILES": "[2H]c1cc(C)c(NC(=O)c2cnc(Nc3cc(N4CCCCC4)nc(C)n3)s2)c(Cl)c1", "target": "ABL1", "effect on": "enzyme activity", "action": "inhibitor", "concentration": "100 pM", "endpoint": "inhibition", "value": "> 50%"}
{"SMILES": "C=CC(=O)N1CCC([C@@H]2CCNc3c(C(N)=O)c(-c4ccc(Oc5ccccc5)cc4)nn32)CC1", "target": "Tyrosine-protein kinase ABL1, phosphorylated (ABL1, Homo sapiens, UniProt P00519, M351T)", "effect on": "enzyme activity", "action": "inhibitor", "concentration": "1 µM", "endpoint": "inhibition", "value": "0%"}
{"SMILES": "Cc1ccc(NC(=O)c2ccnc(C(F)(F)F)c2)cc1-c1cc(OCCO)nc(N2CCOCC2)c1", "target": "ABL1 F317L", "effect on": "binding", "concentration": "1 µM", "endpoint": "remaining binding", "value": "84%"}
{"SMILES": "CC#CC(=O)N1CCC[C@H]1c1nc(-c2ccc(C(=O)Nc3ccccn3)cc2)c2c(N)nccn12", "target": "ABL1 F317I non-phosphorylated", "effect on": "enzyme activity", "action": "inhibitor", "concentration": "1 µM", "endpoint": "inhibition", "value": "25%"}
{"SMILES": "CCCCC(=O)Nc1ccc(-c2ccc3ncn(CCC)c(=O)c3c2)cn1", "target": "ABL1 non-phosphorylated", "effect on": "binding", "technique": "competition with immobilised ligand", "concentration": "0.5 µM", "endpoint": "remaining binding", "value": "85%"}
{"SMILES": "COc1ccc2oc(-c3ccc4nc(N)oc4c3)c/c(=N\\c3ccccc3NC(=O)CCN)c2c1", "target": "ABL1", "effect on": "binding", "concentration": "1 µM", "endpoint": "remaining binding", "value": "102%"}
